Source: ChEMBL document CHEMBL1122568, “Synthesis and anticonvulsant activity of some substituted lactams and amides” (J Med Chem, 1984)

How the values were obtained:
Mus sp. [1] = test: Number of animals protected out of 1 was evaluated by maximal electroshock induced convulsion test at 30 min after subcutaneous administration of >300 mg/kg; assay type: functional
Method in brief: (§1)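 Preliminary screen in small groups of mice (1-4) at 30, 100 and 300 mg/kg. Protection against MES or scMet convulsions, or rotorod toxicity, was scored at 30 min and 4 h after dosing. The smallest dose giving activity was recorded for each test.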

Mus sp. [2] = test: Number of animals protected out of 4 was evaluated by rotarod toxicity test and was determined 30 min t 30 min after subcutaneous administration of >300 mg/kg; assay type: functional; method in brief: as §1
Mus sp. [3] = test: Anticonvulsant activity was evaluated by metrazole-induced convulsion test and was determined 30 min after subcutaneous administration; assay type: functional
Method in brief: (§2)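 Secondary evaluation in mice. Compound was given intraperitoneally in 30% polyethylene glycol 400. Median effective dose (ED50) was determined against maximal electroshock (MES) or subcutaneous Metrazol (scMet) convulsions. Median toxic dose (TD50) was determined by the rotorod test. All were read 30 min after dosing.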

Mus musculus [4] = test: Anticonvulsant activity was evaluated by rotarod toxicity test and was determined 30 min after administration; assay type: organism-based; settings: in vivo, 0.5 h; method in brief: as §2
Mus sp. [5] = test: Anticonvulsant activity was evaluated by maximal electroshock induced convulsion test and was determined 30 min after subcutaneous administration; assay type: functional
Mus musculus [6] = test: Number of animal protected out of 1 was evaluated by metrazole-induced convulsion test at 30 min after subcutaneous administration of >300 mg/kg; assay type: functional; method in brief: as §1
[7] = Anticonvulsant activity was evaluated by rotarod toxicity test after subcutaneous administration.; assay type: organism-based; settings: mouse, in vivo, sc
Mus musculus [8] = test: Anticonvulsant activity was evaluated by metrazole-induced convulsion test after subcutaneous administration; assay type: functional; settings: sc; method in brief: as §2
Mus musculus [9] = test: Anticonvulsant activity was evaluated by maximal electroshock induced convulsion test after subcutaneous administration; assay type: functional; settings: sc
Mus sp. [10] = test: (§3) Anticonvulsant activity was evaluated by rotarod toxicity test and was determined 30 min after subcutaneous administration; assay type: organism-based; settings: in vivo, sc, 0.5 h
[11] = Anticonvulsant activity was evaluated by rotarod toxicity test after subcutaneous administration; assay type: organism-based; settings: mouse, in vivo, sc
Mus musculus [12] = test: Number of animals protected out of 4 was evaluated by maximal electroshock induced convulsion test at 30 min after subcutaneous administration of >300 mg/kg; assay type: functional; method in brief: as §1
Mus musculus [13] = test: Number of animals protected out of 1 was evaluated by maximal electroshock induced convulsion test at 30 min after subcutaneous administration of 300 mg/kg; assay type: functional; method in brief: as §1
Mus musculus [14] = test: Number of animal protected out of 1 was evaluated by metrazole-induced convulsion test at 30 min after subcutaneous administration of 30 mg/kg; assay type: functional; method in brief: as §1
Mus musculus [15] = test: Number of animals protected out of 1 was evaluated by rotarod toxicity test and was determined 30 min t 30 min after subcutaneous administration of >300 mg/kg; assay type: functional
Mus musculus [16] = test: Number of animal protected out of 4 was evaluated by metrazole-induced convulsion test at 30 min after subcutaneous administration of >300 mg/kg; assay type: functional; method in brief: as §1
Mus musculus [17] = test: Anticonvulsant activity was evaluated by maximal electroshock induced convulsion test after subcutaneous administration.; assay type: functional; settings: sc
[18] = as §3; assay type: organism-based; settings: mouse, in vivo, sc

Compound	No. of animals protected (Mus sp. [1])	No. of animals protected (Mus sp. [2])	Activity (Mus sp. [3])	Activity (Mus sp. [5])	No. of animals protected (Mus musculus [6])	ED50 (Mus musculus [8])	Activity (Mus sp. [10])	further results
CCOC(=O)N1CCCC(N)(c2ccccc2)C1=O (centres undefined)	1	4	300 mg/kg	300 mg/kg	1	–	–	Activity (Mus musculus [4]): 300 mg/kg
CCCC(C)(COC(N)=O)COC(N)=O [MEPROBAMATE]	–	–	–	–	–	31.5 mg/kg	–	TD50 [7]: 125 mg/kg; ED50 (Mus musculus [9]): 120 mg/kg
CCC(OCc1ccccc1)(C(=O)NC)c1ccccc1 (centres undefined)	0	0	>300 mg/kg	>300 mg/kg	0	–	> 300 mg/kg	–
CCOC(=O)N1CCCC(OC)(c2ccccc2)C1=O (centres undefined)	–	0	300 mg/kg	300 mg/kg	1	124 mg/kg	> 300 mg/kg	TD50 [11]: > 300 mg/kg; No. of animals protected (Mus musculus [12]): 2; ED50 (Mus musculus [9]): 225 mg/kg
CCOC(=O)N1CCCC(OCC2CCCCC2)(c2ccccc2)C1=O (centres undefined)	0	0	>300 mg/kg	>300 mg/kg	0	–	> 300 mg/kg	–
CCOC(=O)N1CCCC(c2ccccc2)C1=O (centres undefined)	0	0	>300 mg/kg	>300 mg/kg	0	–	> 300 mg/kg	–
CCOC(=O)N1CCCC(O)(c2ccccc2)C1=O (centres undefined)	–	0	30 mg/kg	300 mg/kg	–	124 mg/kg	> 300 mg/kg	TD50 [11]: 451 mg/kg; No. of animals protected (Mus musculus [13]): 1; No. of animals protected (Mus musculus [14]): 1; ED50 (Mus musculus [9]): 132 mg/kg
O=C(CBr)OC1(c2ccccc2)CCCNC1=O (centres undefined)	–	–	300 mg/kg	>300 mg/kg	–	–	–	Activity (Mus musculus [4]): > 300 mg/kg
CCOC(=O)N(C)C(=O)C(CC)(OCc1ccccc1)c1ccccc1 (centres undefined)	0	–	>300 mg/kg	>300 mg/kg	0	–	> 300 mg/kg	No. of animals protected (Mus musculus [15]): 0
CCOC(=O)N1CCCC(OC(C)=O)(c2ccccc2)C1=O (centres undefined)	0	0	>300 mg/kg	>300 mg/kg	0	–	–	Activity (Mus musculus [4]): > 300 mg/kg
CCCC(C)OC(=O)N1CCCC(O)(c2ccccc2)C1=O (centres undefined)	1	0	300 mg/kg	300 mg/kg	–	–	> 300 mg/kg	No. of animals protected (Mus musculus [16]): 1
NC(=O)NC(=O)Cc1ccccc1 [PHENACEMIDE]	–	–	–	–	–	–	–	TD50 [7]: 421 mg/kg; ED50 (Mus musculus [17]): 87.3 mg/kg
O=C1NCCCC1(O)c1ccccc1 (centres undefined)	0	0	>300 mg/kg	>300 mg/kg	0	–	> 300 mg/kg	–
CCC(O)(C(=O)NC)c1ccccc1 (centres undefined)	1	0	>300 mg/kg	300 mg/kg	0	–	> 300 mg/kg	–
COC1(c2ccccc2)CCCNC1=O (centres undefined)	1	4	300 mg/kg	100 mg/kg	–	49.6 mg/kg	300 mg/kg	No. of animals protected (Mus musculus [16]): 4; ED50 (Mus musculus [9]): 121 mg/kg; TD50 at 0.5 h [18]: 239 mg/kg
O=C(CCl)N1CCCC(O)(c2ccccc2)C1=O (centres undefined)	–	–	>300 mg/kg	>300 mg/kg	–	–	> 300 mg/kg	–
CCOC(=O)N1CCCC(Cl)(c2ccccc2)C1=O (centres undefined)	–	–	300 mg/kg	>300 mg/kg	–	–	> 300 mg/kg	–
CN1CCCC(O)(c2ccccc2)C1=O (centres undefined)	1	0	300 mg/kg	100 mg/kg	–	128 mg/kg	–	TD50 [11]: 350 mg/kg; No. of animals protected (Mus musculus [16]): 4; Activity (Mus musculus [4]): > 300 mg/kg; ED50 (Mus musculus [9]): 84.4 mg/kg
CCCC(CCC)C(=O)O [VALPROIC ACID]	–	–	–	–	–	149 mg/kg	–	–
CCOC(=O)NCCCC(O)(C(=O)OC)c1ccccc1 (centres undefined)	0	–	>300 mg/kg	>300 mg/kg	0	–	> 300 mg/kg	No. of animals protected (Mus musculus [15]): 0
O=C(CCCl)NCc1ccccc1 [BECLAMIDE]	–	–	–	–	–	117 mg/kg	–	TD50 [11]: 278 mg/kg; ED50 (Mus musculus [9]): 185 mg/kg
